Experimental data: the M2OR odorant receptor database
Numbering of substitutions follows the chain as printed.

These compounds were tested on T1, O10AD G65C. Conditions: stereoisomer not certain.
T1 sequence (whole entry): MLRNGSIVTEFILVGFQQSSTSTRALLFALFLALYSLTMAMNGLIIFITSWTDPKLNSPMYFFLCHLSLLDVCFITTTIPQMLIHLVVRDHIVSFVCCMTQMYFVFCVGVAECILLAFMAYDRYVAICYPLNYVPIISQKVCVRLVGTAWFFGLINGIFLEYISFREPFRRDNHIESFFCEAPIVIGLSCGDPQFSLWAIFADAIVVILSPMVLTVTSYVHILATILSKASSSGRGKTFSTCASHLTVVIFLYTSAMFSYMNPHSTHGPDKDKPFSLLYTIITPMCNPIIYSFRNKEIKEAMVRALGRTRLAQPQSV
How it was run: (§1)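 Values were gathered from published papers (main text and supplementary material), with extra details requested from the original authors when needed, and checked for typos and inconsistencies. Each receptor–molecule pair is called responsive (active) if the original authors judged the measured signal statistically different from baseline, and non-responsive (inactive) otherwise. Assay methods varied by source, often transient mammalian cell-line luciferase assays. Recorded details include cell line, G-protein, co-transfected protein and tags.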

Odorant receptor agonist call, inactive:
CCCCCCC=CCCC=O
Cc1cnc(C)c(C)n1
CCC1OC(C)=C(O)C1=O (stereo not given)
CCC1OC(=O)C(O)=C1C (stereo not given)
CC1=C(O)C(=O)OC1C (stereo not given)
CC1=C(O)C(=O)C(C)O1 (stereo not given)
CC1=NC(C)C(C)S1 (stereo not given)
CCCC(S)CCOC(C)=O (stereo not given)

These compounds were tested on T2, O10D3 V134A R197K. Conditions: stereoisomer not certain.
T2 sequence (whole entry): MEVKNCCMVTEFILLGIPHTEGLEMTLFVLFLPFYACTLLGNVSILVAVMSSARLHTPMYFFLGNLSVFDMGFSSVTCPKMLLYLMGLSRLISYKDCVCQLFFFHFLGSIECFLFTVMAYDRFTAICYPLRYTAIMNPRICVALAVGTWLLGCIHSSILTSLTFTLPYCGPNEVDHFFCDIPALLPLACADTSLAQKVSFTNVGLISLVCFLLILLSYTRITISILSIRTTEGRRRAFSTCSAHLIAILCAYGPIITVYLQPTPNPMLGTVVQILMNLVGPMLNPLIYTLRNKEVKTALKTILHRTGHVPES
How it was run: as §1

Odorant receptor agonist call, inactive:
CCCCCCC=CCCC=O
Cc1cnc(C)c(C)n1
CCC1OC(C)=C(O)C1=O (stereo not given)
CCC1OC(=O)C(O)=C1C (stereo not given)
CC1=C(O)C(=O)OC1C (stereo not given)
CC1=C(O)C(=O)C(C)O1 (stereo not given)
CC1=NC(C)C(C)S1 (stereo not given)
CCCC(S)CCOC(C)=O (stereo not given)

Each compound was assayed on T3, O10G4 L24P V195E. Conditions: stereoisomer not certain.
T3 sequence (whole entry): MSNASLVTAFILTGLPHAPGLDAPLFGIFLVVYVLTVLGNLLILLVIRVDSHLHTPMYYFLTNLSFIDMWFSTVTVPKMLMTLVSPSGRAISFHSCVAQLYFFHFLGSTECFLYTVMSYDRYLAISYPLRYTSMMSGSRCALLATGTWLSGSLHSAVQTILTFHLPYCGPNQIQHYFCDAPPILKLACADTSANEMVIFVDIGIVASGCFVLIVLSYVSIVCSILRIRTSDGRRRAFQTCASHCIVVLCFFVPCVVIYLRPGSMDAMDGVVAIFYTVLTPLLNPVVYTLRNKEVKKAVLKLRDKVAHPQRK
How it was run: as §1

Odorant receptor agonist call, inactive:
CCCCCCC=CCCC=O
Cc1cnc(C)c(C)n1
CCC1OC(C)=C(O)C1=O (stereo not given)
CCC1OC(=O)C(O)=C1C (stereo not given)
CC1=C(O)C(=O)OC1C (stereo not given)
CC1=C(O)C(=O)C(C)O1 (stereo not given)
CC1=NC(C)C(C)S1 (stereo not given)
CCCC(S)CCOC(C)=O (stereo not given)

What follows are compounds tested on T4, O10G7 A18V P19Q G20A. Conditions: stereoisomer not certain.
T4 sequence (whole entry): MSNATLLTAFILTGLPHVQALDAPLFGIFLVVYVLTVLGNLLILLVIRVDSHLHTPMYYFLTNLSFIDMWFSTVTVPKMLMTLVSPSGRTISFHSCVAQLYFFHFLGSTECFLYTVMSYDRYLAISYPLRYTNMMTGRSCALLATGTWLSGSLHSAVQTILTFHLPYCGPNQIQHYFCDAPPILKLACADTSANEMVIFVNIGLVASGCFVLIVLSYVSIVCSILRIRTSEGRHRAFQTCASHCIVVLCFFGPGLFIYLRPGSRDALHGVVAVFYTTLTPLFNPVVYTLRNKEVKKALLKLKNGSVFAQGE
How it was run: as §1

Odorant receptor agonist call, inactive:
CCCCCCC=CCCC=O
Cc1cnc(C)c(C)n1
CCC1OC(C)=C(O)C1=O (stereo not given)
CCC1OC(=O)C(O)=C1C (stereo not given)
CC1=C(O)C(=O)OC1C (stereo not given)
CC1=C(O)C(=O)C(C)O1 (stereo not given)
CC1=NC(C)C(C)S1 (stereo not given)
CCCC(S)CCOC(C)=O (stereo not given)

What follows are compounds tested on T5, O10G7 I28V. Conditions: stereoisomer not certain.
T5 sequence (whole entry): T4 sequence (whole entry) with V18A, Q19P, A20G, I28V
How it was run: as §1

Odorant receptor agonist call, inactive:
CCCCCCC=CCCC=O
Cc1cnc(C)c(C)n1
CCC1OC(C)=C(O)C1=O (stereo not given)
CCC1OC(=O)C(O)=C1C (stereo not given)
CC1=C(O)C(=O)OC1C (stereo not given)
CC1=C(O)C(=O)C(C)O1 (stereo not given)
CC1=NC(C)C(C)S1 (stereo not given)
CCCC(S)CCOC(C)=O (stereo not given)
